The source of these data is ChEMBL document CHEMBL4376860, “Discovery of Novel Dual Poly(ADP-ribose)polymerase and Phosphoinositide 3-Kinase Inhibitors as a Promising Strategy for Cancer Therapy” (J Med Chem, 2020).

Structures are written as SMILES. Activity calls are given as the source filed them. No cut-off for these calls is given here. Some results are limits rather than exact numbers.

One assay deals with Jurkat. Nature of the assay: cells. The note with it: Homo sapiens, 168 h, read-out: pIC50 (converted).
In assay [1] the test system is MDA-MB-468. The assay can be described thus: Induction of apoptosis in human MDA-MB-468 cells assessed as viable cells at 1 uM measured after 72 hrs in presence of PARP inhibitor olaparib by Annexin V-FITC/propidium iodide staining based flow cytometry (reference value: 95.2%). It is filed as functional. The note with it: MDA-MB-468, 72 h, read-out: Activity. On the technique in general: In flow cytometry, cells or beads pass a laser one at a time.

Assay [2] deals with HCC1937. Nature of the assay: cells. Conditions: Homo sapiens, HCC1937, 168 h, read-out: pIC50 (converted).
The test system of assay [3] is MDA-MB-468. The assay can be described thus: Antitumor activity against human MDA-MB-468 cells xenografted in BALB/c mouse assessed as tumor growth inhibition at 27.5 mg/kg, ip administered every 2 days for 34 days and measured at 2 days interval during compound dosing in presence of PARP inhibitor olaparib relative to control. The note with it: MDA-MB-468, ip, read-out: TGI. Format: functional.

Assay [4] has as its system MDA-MB-231. The assay can be described thus: cells. Conditions: Homo sapiens, MDA-MB-231, 168 h, read-out: pIC50 (converted).
Assay [5] has as its system MDA-MB-468. The assay can be described thus: Induction of apoptosis in human MDA-MB-468 cells assessed as early apoptotic cells at 1 uM measured after 72 hrs in presence of PARP inhibitor olaparib by Annexin V-FITC/propidium iodide staining based flow cytometry (reference value: 3.88%). It is filed as functional.
In assay [6] the test system is MDA-MB-468. The assay can be described thus: Induction of apoptosis in human MDA-MB-468 cells assessed as late apoptotic cells at 1 uM measured after 72 hrs in presence of PARP inhibitor olaparib by Annexin V-FITC/propidium iodide staining based flow cytometry (reference value: 0.78%). Format: functional.
For another assay, the system named is A2780. The assay can be described thus: cells. The note with it: Homo sapiens, A2780, 168 h, read-out: pIC50 (converted).
The subject of another assay is CAKI-1. Nature of the assay: cells. Conditions: Homo sapiens, CAKI-1, 168 h, read-out: pIC50 (converted).
The target of assay [7] is Poly [ADP-ribose] polymerase 1 (Homo sapiens, UniProt P09874). The assay can be described thus: Inhibition of recombinant human PARP1 using histone as substrate after 1 hr in presence of biotinylated NAD+ by ELISA. Background: An ELISA detects its analyte on a solid surface through an enzyme-linked reagent.
Sequence of Poly [ADP-ribose] polymerase 1 (P09874 whole entry): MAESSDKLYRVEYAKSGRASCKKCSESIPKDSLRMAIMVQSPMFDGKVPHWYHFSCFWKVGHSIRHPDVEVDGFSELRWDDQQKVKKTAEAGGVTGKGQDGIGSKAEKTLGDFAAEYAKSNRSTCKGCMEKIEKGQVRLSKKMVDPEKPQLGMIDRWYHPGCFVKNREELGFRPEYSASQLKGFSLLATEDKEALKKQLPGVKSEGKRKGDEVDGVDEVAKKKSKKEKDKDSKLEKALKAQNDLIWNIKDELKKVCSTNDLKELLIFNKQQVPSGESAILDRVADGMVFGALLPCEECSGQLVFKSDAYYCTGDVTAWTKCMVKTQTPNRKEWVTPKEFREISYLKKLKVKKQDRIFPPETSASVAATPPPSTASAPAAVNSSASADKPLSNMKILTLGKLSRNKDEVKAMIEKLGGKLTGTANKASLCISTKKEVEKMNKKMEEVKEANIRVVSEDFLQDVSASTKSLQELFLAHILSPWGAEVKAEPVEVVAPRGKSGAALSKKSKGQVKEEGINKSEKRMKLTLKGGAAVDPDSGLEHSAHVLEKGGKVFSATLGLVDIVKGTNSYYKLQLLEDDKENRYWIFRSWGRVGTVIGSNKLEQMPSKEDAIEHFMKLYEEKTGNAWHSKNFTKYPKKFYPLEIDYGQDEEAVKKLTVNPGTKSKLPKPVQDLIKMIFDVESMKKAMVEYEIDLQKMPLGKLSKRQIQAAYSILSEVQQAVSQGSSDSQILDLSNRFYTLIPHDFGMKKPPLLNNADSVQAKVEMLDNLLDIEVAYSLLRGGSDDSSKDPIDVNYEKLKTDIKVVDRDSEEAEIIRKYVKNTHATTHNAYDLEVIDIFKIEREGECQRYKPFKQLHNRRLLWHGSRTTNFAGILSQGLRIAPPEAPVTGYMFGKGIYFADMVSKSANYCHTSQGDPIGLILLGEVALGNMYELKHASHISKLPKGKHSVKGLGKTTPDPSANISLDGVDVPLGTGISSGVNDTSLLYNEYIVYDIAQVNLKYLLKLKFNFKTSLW
Assay [8] deals with MDA-MB-468. Nature of the assay: Inhibition of PI3K in human MDA-MB-468 cells assessed as reduction in AKT phosphorylation at S473 residue at 1 uM measured after 6 to 72 hrs by Western blot analysis. It is filed as cell-based. A digest of the protocol:
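MDA-MB-468 cells seeded overnight, then exposed for 6 h; control medium contained 1‰ DMSO. Lysates run on 8–12% SDS-PAGE and transferred to PVDF. Blots blocked in 5% BSA/TBST and probed for pAKT-Ser473/total AKT or pS6-Ser240/total S6, with β-actin as loading control. HRP secondary with ECL detection; bands quantified by densitometry. Three independent experiments.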

Assay [9] deals with Phosphatidylinositol 4,5-bisphosphate 3-kinase catalytic subunit beta isoform (Homo sapiens, UniProt P42338). The assay can be described thus: Inhibition of PI3Kbeta (unknown origin) using PIP2 as substrate measured after 1 hr by ADP-glo plus luminescence assay.
Sequence of Phosphatidylinositol 4,5-bisphosphate 3-kinase catalytic subunit beta isoform (P42338 whole entry, canonical isoform): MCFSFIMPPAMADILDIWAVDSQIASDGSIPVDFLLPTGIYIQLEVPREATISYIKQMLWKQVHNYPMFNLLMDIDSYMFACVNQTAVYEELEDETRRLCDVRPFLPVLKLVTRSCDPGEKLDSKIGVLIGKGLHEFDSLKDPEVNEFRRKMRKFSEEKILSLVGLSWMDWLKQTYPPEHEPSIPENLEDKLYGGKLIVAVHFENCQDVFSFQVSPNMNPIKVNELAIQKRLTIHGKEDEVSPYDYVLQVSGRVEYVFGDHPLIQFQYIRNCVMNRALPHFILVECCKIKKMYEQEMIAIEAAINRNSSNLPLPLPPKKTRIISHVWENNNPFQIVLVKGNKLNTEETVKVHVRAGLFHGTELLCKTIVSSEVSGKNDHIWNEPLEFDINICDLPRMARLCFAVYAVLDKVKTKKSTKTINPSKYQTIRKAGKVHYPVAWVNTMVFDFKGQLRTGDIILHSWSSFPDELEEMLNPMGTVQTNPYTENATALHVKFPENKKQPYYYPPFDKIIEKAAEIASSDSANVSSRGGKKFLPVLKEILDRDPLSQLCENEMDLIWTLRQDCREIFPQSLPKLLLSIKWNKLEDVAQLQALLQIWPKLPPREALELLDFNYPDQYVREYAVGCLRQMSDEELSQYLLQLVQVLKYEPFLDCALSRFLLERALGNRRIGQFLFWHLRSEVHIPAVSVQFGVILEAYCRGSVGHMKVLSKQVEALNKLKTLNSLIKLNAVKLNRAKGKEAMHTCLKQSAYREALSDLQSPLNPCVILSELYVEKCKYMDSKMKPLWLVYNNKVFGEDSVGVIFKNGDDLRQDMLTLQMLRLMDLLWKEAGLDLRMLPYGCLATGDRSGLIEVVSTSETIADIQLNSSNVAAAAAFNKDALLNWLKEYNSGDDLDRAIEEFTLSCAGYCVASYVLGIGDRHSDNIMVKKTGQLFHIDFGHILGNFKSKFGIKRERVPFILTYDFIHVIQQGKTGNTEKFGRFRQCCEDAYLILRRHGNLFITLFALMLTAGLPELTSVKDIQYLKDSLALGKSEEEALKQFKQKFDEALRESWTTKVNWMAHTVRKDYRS
Assay [10] concerns the target Poly [ADP-ribose] polymerase 2 (Homo sapiens, UniProt Q9UGN5). The assay can be described thus: Inhibition of recombinant human PARP2 using histone as substrate after 1 hr in presence of biotinylated NAD+ by ELISA.
For assay [11], the system named is MDA-MB-468. The assay can be described thus: Inhibition of PI3K in human MDA-MB-468 cells assessed as increase in gammaH2AX foci formation at 1 uM measured after 72 hrs by DAPI staining based immunofluorescence microscopic analysis. Format: cell-based. In short, it runs like this:
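MDA-MB-468 cells on coverslips given drugs for 72 h. Fixed in 3% formaldehyde, permeabilized with 0.1% Triton X-100, blocked in 10% FBS/PBS, then rabbit anti-γH2AX (Ser139) overnight at 4 °C. Secondary antibody and DAPI stain followed. About 200 cells scored for foci; a cell was positive with more than 5 foci. Three independent experiments.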

Assay [12] has as its system HCC1937. Nature of the assay: Potency index, ratio of BKM120 IC50 to test compound IC50 for antiproliferative activity against human HCC1937 cells. It is filed as functional.
Assay [13] relates to MDA-MB-231. Nature of the assay: Potency index, ratio of BKM120 IC50 to test compound IC50 for antiproliferative activity against human MDA-MB-231 cells. Format: functional.
Assay [14] has as its target Phosphatidylinositol 4,5-bisphosphate 3-kinase catalytic subunit gamma isoform (Homo sapiens, UniProt P48736). The assay can be described thus: Inhibition of PI3Kgamma (unknown origin) using PIP2 as substrate measured after 1 hr by ADP-glo plus luminescence assay. In general terms: ADP-Glo turns the ADP formed in a reaction into a luminescent signal.
For the next assay, the system named is Mus musculus. Nature of the assay: In vivo inhibition of PI3K in BALB/c mouse xenografted with human MDA-MB-468 cells assessed as reduction in pS6 phosphorylation at S240 residue at 50 mg/kg, ip administered every 2 days for 34 days measured post-last dose by Western blot analysis. It is filed as functional, organism-based.
Assay [15] deals with Phosphatidylinositol 4,5-bisphosphate 3-kinase catalytic subunit alpha isoform (Homo sapiens, UniProt P42336). The assay can be described thus: Inhibition of PI3Kalpha (unknown origin) using PIP2 as substrate measured after 1 hr by ADP-glo plus luminescence assay.
Sequence of Phosphatidylinositol 4,5-bisphosphate 3-kinase catalytic subunit alpha isoform (P42336 whole entry, canonical isoform): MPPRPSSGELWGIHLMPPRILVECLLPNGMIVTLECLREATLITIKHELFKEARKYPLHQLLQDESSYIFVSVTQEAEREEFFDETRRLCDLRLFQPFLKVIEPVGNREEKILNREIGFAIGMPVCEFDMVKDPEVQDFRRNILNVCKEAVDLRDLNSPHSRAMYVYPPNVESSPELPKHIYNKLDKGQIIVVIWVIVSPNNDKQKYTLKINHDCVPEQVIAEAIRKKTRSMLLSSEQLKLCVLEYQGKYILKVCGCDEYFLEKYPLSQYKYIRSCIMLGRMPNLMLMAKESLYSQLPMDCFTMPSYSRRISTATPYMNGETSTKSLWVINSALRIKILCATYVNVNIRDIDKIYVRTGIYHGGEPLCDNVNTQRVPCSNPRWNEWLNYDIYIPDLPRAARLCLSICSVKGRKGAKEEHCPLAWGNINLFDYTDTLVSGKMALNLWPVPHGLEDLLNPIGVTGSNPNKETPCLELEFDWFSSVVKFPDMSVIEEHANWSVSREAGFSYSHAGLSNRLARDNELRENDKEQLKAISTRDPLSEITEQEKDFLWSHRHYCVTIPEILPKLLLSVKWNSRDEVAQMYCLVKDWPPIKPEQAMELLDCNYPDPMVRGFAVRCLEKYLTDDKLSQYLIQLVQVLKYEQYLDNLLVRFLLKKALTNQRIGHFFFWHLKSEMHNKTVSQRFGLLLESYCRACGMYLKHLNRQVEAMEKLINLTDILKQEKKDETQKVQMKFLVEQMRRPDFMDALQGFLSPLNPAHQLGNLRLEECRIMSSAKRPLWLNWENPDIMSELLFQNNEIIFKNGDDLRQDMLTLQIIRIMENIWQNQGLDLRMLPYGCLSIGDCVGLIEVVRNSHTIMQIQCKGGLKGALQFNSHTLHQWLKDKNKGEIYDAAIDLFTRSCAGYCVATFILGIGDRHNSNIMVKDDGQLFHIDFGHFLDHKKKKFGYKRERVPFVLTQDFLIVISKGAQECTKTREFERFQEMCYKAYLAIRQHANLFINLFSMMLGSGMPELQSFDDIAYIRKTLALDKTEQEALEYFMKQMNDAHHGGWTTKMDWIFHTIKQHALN

Sequence of Phosphatidylinositol 4,5-bisphosphate 3-kinase catalytic subunit gamma isoform (P48736 whole entry, canonical isoform): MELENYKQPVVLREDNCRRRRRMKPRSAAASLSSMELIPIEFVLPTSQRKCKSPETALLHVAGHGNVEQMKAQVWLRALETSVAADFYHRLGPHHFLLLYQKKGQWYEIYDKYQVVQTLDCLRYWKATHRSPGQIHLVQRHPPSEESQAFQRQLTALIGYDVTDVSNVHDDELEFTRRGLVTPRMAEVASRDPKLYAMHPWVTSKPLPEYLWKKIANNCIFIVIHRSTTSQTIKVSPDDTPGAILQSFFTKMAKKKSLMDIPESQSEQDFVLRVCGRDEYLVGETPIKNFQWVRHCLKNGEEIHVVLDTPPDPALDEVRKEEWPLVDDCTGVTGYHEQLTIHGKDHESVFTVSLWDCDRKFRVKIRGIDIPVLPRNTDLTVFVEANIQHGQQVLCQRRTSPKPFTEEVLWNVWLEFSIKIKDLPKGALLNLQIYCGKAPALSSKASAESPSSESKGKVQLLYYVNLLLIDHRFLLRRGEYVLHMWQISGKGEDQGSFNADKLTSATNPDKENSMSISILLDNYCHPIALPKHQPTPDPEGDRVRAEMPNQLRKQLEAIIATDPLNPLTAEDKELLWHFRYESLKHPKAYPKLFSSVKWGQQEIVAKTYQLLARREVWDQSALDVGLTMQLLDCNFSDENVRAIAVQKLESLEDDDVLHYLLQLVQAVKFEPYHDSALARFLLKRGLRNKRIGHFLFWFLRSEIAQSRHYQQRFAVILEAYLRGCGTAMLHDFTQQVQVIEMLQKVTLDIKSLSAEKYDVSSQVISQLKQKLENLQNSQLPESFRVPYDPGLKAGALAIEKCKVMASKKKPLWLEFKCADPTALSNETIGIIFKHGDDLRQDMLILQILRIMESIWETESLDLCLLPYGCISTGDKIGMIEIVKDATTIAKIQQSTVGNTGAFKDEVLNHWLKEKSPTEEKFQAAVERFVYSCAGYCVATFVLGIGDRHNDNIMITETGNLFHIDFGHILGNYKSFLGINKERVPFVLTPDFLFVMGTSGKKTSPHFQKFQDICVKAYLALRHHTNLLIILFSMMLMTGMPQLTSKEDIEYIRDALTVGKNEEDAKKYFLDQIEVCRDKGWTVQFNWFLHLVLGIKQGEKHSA
Sequence of Poly [ADP-ribose] polymerase 2 (Q9UGN5 whole entry): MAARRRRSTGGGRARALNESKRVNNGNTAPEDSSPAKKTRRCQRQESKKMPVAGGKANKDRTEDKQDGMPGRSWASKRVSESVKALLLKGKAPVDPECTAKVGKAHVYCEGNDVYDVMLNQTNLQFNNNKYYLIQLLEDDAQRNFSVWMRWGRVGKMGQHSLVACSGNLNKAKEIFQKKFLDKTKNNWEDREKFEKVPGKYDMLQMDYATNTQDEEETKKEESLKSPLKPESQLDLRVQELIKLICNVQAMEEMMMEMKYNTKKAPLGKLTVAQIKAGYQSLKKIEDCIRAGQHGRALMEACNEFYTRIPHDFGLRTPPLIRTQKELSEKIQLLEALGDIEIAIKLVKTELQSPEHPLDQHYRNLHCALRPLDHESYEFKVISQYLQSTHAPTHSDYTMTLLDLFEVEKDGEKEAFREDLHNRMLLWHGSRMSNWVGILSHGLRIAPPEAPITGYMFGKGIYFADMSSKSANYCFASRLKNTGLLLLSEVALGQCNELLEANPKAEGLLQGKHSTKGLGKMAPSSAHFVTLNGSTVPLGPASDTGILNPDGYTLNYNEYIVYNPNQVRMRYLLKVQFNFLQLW

Consider `Nc1cc(C(F)(F)F)c(-c2cc(N3CCOCC3)nc(N3CCOCC3)n2)cn1` [BUPARLISIB], for which the IC50 in the assay with Jurkat is 1.29 µM; with HCC1937 [2], 1.7 µM; with MDA-MB-231 [4] it was 1.58 µM; in the assay with A2780, 0.347 µM; in the assay on CAKI-1, 1.86 µM. Also, the viability at 1 µM with MDA-MB-468 [1] amounted to 81.5%. Moreover, in the assay on MDA-MB-468 [3], the inhibition in vivo at 27.5 mg/kg is 48.4%. Further, the Activity worked out at 9.21% in the assay on MDA-MB-468 [5] and 7.84% in the assay on MDA-MB-468 [6].
As for `Nc1cc(C(F)(F)F)c(-c2nc3c(c(N4CCOCC4)n2)CCN(C(=O)c2cc(Cc4n[nH]c(=O)c5ccccc45)ccc2F)C3)cn1`, the IC50 in [7] was 0.00603 µM; in assay [9] it was 0.288 µM; in assay [10], 0.00363 µM; in assay [14], 0.832 µM; in [15] it was 0.00562 µM. In addition, the inhibition result in the assay with MDA-MB-468 [8], in the assay on MDA-MB-468 [11] and with Mus musculus was “Active” throughout. Besides, the “Ratio IC50” value in the assay with HCC1937 [12] and in the assay with MDA-MB-231 [13] was “>=4” each time.
